# Data taken from ChEMBL document CHEMBL3992521, “Pyrimidinyl Biphenylureas: Identification of New Lead Compounds as Allosteric Modulators of the Cannabinoid Receptor CB1” (J Med Chem, 2017).
# The source made the active and inactive calls. The calls are words filed in the database; no cut-off is given here.
# Columns and labels:
# [1] = biological target: Cannabinoid receptor 1 (Homo sapiens) (UniProt P21554); experiment: Positive allosteric modulation of CB1 receptor (unknown origin) expressed in HEK293T cell membranes assessed as increase in [3H]CP55,940 binding by liquid scintillation counting method
# Summary of the method: (§1)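 Membranes from HEK293T cells transiently expressing CB1 (harvested 24 h post-transfection) incubated with 0.5 nM [3H]CP55,940 and at least nine modulator concentrations (100 pM–100 µM) in TME buffer pH 7.4 with 0.2% fatty acid-free BSA; nonspecific binding with 1 µM unlabeled CP55,940; filtration. KB and cooperativity α from nonlinear regression; duplicate, ≥3 experiments, 95% confidence limits.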
# [2] = biological target: Cannabinoid receptor 1 (Homo sapiens) (UniProt P21554); experiment: Positive allosteric modulation of CB1 receptor (unknown origin) expressed in HEK293T cell membranes assessed as increase in [3H]CP55,940 binding up to 32 uM by liquid scintillation counting method; summary of the method: as §1
# [3] = biological target: Cannabinoid receptor 1 (Homo sapiens) (UniProt P21554); experiment: Allosteric modulation at CB1 receptor (unknown origin) expressed in HEK293T cell membranes assessed as inhibition of CP55,940 induced [35S]GTPgammaS binding after 1 hr by liquid scintillation counting method; format: functional
# Summary of the method: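 HEK293T cells transiently transfected with CB1 (calcium phosphate), membranes harvested 24 h later; 7.5 µg membrane incubated 1 h at 30 °C with CP55,940 1 µM, 0.1 nM [35S]GTPγS, 5 µM GDP, 0.1% BSA in Tris-HCl pH 7.4/MgCl2/EGTA/NaCl buffer, varying modulator concentrations. Nonspecific binding with 10 µM unlabeled GTPγS; filtration. Expressed as % of CP55,940 signal; duplicate, ≥3 independent experiments.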
# [4] = biological target: Cannabinoid receptor 1 (Homo sapiens) (UniProt P21554); experiment: Positive allosteric modulation of CB1 receptor (unknown origin) expressed in HEK293T cell membrane assessed as increase in beta-arrestin mediated ERK1/2 phosphorylation at 10 uM in presence of G-protein sensitive pertussis toxin incubated for 5 mins by Western blot method; format: cell-based
# Summary of the method: (§2)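 CB1-transfected HEK293T cells carried control, β-arrestin 1 or β-arrestin 2 siRNA, or were pretreated 12 h at 37 °C with PTX 5 ng/mL. They were then washed and given allosteric modulator 10 μM alone for 5 min, with DMSO vehicle as control. ERK1/2 phosphorylation was read by Western blot of 13 µg lysate protein using phospho- and total p44/42 antibodies.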
# [5] = biological target: Cannabinoid receptor 1 (Homo sapiens) (UniProt P21554); experiment: Positive allosteric modulation of CB1 receptor (unknown origin) expressed in HEK293T cell membrane assessed as ERK1/2 phosphorylation in presence of beta-arrestin1 siRNA at 10 uM incubated for 5 mins by Western blot method; format: cell-based; summary of the method: as §2
# Chain of Cannabinoid receptor 1 (Homo sapiens) (P21554 whole entry): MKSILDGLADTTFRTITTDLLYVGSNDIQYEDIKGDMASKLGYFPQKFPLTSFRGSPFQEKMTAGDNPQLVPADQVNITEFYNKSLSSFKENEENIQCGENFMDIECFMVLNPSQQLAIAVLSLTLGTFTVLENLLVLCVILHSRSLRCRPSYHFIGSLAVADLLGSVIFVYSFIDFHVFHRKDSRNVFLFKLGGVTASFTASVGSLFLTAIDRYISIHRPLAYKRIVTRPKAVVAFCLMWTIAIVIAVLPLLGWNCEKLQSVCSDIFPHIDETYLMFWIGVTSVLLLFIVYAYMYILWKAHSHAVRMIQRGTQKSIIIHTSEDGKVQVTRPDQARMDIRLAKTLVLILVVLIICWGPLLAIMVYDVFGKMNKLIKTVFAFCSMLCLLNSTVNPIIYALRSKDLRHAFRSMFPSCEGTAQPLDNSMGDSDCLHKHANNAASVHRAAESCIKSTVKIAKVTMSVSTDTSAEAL
SMILES,Kb [1],other results
CN(C)c1ccnc(-c2cccc(NC(=O)Nc3cccc(F)c3)c2)n1,670 nM,–
O=C(Nc1ccc(C(=O)O)cc1)Nc1cccc(-c2nccc(N3CCCC3)n2)c1,–,Activity [1]: inactive; Activity [2]: inactive
CC(=O)c1ccc(NC(=O)Nc2cccc(-c3nccc(N4CCCC4)n3)c2)cc1,2110 nM,–
O=C(Nc1ccc(Cl)cc1)Nc1cccc(-c2ccnc(N3CCCC3)n2)c1,227 nM,inhibition [3]: Dose-dependent effect
CCOC(=O)c1ccc(NC(=O)Nc2cccc(-c3nccc(N4CCCC4)n3)c2)cc1,463 nM,–
N#Cc1ccc(NC(=O)Nc2cccc(-c3nccc(NC4CC4)n3)c2)cc1,97.7 nM,–
CN(C)c1nccc(-c2cccc(NC(=O)Nc3cccc(F)c3)c2)n1,967 nM,–
O=C(Nc1ccc(F)cc1)Nc1cccc(-c2ccnc(N3CCCC3)n2)c1,196 nM,–
N#Cc1ccc(NC(=O)Nc2cccc(-c3nccc(N4CCCC4)n3)c2)cc1,49.1 nM,inhibition [3]: Dose-dependent effect; Activity [4]: Active; Activity [5]: Active
N#Cc1ccc(NC(=O)Nc2cccc(-c3ccnc(N4CCCC4)n3)c2)cc1,168 nM,inhibition [3]: Dose-dependent effect; Activity [4]: Active; Activity [5]: Active
COc1ccc(NC(=O)Nc2cccc(-c3nccc(N4CCCC4)n3)c2)cc1,1830 nM,–
CN(C)c1ccnc(-c2cccc(NC(=O)Nc3ccc(I)cc3)c2)n1,997 nM,–
CCN(C)c1ccnc(-c2cccc(NC(=O)Nc3ccc(C#N)cc3)c2)n1,207 nM,–
O=C(Nc1ccc(Br)cc1)Nc1cccc(-c2nccc(N3CCCC3)n2)c1,102 nM,–
O=C(Nc1ccc(F)cc1)Nc1cccc(-c2nccc(N3CCCC3)n2)c1,223 nM,–
O=C(Nc1ccc(Cl)cc1)Nc1cccc(-c2nccc(N3CCCC3)n2)c1,264 nM,inhibition [3]: Dose-dependent effect
O=C(Nc1ccc(Cl)cc1)Nc1cccc(-c2cccc(N3CCCC3)n2)c1,–,inhibition [3]: Dose-dependent effect; Activity [5]: Active
CN(C)c1nccc(-c2cccc(NC(=O)Nc3ccc(F)cc3)c2)n1,1120 nM,–
N#Cc1cccc(NC(=O)Nc2cccc(-c3nccc(N4CCCC4)n3)c2)c1,1980 nM,–
CCN(CC)c1ccnc(-c2cccc(NC(=O)Nc3ccc(C#N)cc3)c2)n1,69.6 nM,inhibition [3]: Dose-dependent effect
N#Cc1ccc(NC(=O)Nc2cccc(-c3nccc(N4CCC4)n3)c2)cc1,211 nM,–
CN(C)c1ccnc(-c2cccc(NC(=O)Nc3ccc(C#N)cc3)c2)n1,313 nM,–
CN(C)c1ccnc(-c2cccc(NC(=O)Nc3ccc(C(F)(F)F)cc3)c2)n1,144 nM,–
N#Cc1ccc(NC(=O)Nc2cccc(-c3nccc(N4CCCCC4)n3)c2)cc1,66.4 nM,–
O=C(Nc1ccc(O)cc1)Nc1cccc(-c2nccc(N3CCCC3)n2)c1,–,Activity [1]: inactive; Activity [2]: inactive
O=C(Nc1ccc(Br)cc1)Nc1cccc(-c2ccnc(N3CCCC3)n2)c1,395 nM,–
CN(C)c1ccnc(-c2cccc(NC(=O)Nc3ccc(F)cc3)c2)n1,1220 nM,–
CN(C)c1nccc(-c2cccc(NC(=O)Nc3ccc(I)cc3)c2)n1,965 nM,–
CN(C)c1nccc(-c2cccc(NC(=O)Nc3ccc(C#N)cc3)c2)n1,417 nM,–
